Assay results reported in ChEMBL document CHEMBL4190330, “Discovery of Potent and Selective A2A Antagonists with Efficacy in Animal Models of Parkinson's Disease and Depression” (ACS Med Chem Lett, 2017).
Converted amounts (≈) assume the structure as drawn. The source made the active and inactive calls. The calls are words filed in the database; no cut-off is given here.

Experiments:
[1] = target: Cytochrome P450 3A4 (Homo sapiens, UniProt P08684); assay: Inhibition of CYP3A4 (unknown origin); type: ADME
Chain of Cytochrome P450 3A4 (P08684 whole entry): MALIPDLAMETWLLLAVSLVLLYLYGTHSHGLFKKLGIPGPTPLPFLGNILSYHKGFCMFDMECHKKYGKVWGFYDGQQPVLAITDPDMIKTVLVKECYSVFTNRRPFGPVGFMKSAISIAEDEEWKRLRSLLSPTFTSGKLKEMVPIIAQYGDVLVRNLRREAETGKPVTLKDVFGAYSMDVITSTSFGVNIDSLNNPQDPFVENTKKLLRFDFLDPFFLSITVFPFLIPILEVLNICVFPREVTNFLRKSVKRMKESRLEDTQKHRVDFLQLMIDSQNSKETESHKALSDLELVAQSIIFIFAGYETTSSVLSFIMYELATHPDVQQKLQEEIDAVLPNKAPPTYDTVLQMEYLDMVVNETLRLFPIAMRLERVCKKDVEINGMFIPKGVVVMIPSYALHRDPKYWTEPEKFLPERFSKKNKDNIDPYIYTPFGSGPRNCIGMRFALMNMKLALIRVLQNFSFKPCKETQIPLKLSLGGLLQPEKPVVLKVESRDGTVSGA

[2] = Protein binding in rat plasma; type: ADME, cell-free; conditions: read-out: PPB (converted)
[3] = target: T1, hERG (Homo sapiens, UniProt Q12809); assay: Inhibition of human ERG at 3 uM relative to control
T1 sequence (Q12809 whole entry): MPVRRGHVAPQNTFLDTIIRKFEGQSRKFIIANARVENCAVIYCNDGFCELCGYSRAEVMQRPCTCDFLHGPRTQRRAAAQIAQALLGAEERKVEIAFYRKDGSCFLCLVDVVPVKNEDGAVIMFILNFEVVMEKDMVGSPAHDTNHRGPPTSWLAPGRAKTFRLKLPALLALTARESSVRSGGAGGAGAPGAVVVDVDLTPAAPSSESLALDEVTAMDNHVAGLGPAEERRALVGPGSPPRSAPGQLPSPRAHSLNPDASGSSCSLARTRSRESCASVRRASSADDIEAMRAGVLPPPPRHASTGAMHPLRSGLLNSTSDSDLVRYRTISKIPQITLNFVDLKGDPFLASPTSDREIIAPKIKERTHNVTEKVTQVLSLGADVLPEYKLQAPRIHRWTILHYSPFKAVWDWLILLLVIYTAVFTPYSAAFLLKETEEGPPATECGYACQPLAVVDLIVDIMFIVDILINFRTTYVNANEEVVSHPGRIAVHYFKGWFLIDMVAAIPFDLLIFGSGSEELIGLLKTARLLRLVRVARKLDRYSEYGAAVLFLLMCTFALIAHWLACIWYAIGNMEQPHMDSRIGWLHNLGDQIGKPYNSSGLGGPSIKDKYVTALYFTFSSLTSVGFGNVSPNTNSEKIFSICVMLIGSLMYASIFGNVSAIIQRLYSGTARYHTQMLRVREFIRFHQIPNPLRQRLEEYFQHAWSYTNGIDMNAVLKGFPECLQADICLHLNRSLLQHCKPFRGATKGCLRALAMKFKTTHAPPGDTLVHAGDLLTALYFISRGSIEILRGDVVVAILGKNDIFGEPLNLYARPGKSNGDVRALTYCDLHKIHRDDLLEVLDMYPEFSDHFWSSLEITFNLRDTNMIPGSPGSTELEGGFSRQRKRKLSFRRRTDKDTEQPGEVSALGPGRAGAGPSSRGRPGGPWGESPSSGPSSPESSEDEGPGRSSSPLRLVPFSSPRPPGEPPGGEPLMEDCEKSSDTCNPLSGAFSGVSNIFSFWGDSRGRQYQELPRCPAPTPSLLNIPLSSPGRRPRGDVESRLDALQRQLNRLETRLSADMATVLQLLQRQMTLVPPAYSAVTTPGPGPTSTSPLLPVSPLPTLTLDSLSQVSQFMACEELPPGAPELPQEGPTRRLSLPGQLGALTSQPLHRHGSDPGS

[4] = Ratio of AUC (0 to 4 hrs) in Wistar rat brain to plasma at 3 mg/kg, iv by LC-MS/MS analysis; type: ADME, organism-based; conditions: read-out: Ratio AUC
[5] = target: T2, Nuclear receptor subfamily 1 group I member 2 (Homo sapiens, UniProt O75469); assay: Transactivation of recombinant human PXR expressed in HepG2 cells after 42 hrs by dual luciferase reporter gene assay; type: ADME, cell-based
T2 sequence (O75469 whole entry): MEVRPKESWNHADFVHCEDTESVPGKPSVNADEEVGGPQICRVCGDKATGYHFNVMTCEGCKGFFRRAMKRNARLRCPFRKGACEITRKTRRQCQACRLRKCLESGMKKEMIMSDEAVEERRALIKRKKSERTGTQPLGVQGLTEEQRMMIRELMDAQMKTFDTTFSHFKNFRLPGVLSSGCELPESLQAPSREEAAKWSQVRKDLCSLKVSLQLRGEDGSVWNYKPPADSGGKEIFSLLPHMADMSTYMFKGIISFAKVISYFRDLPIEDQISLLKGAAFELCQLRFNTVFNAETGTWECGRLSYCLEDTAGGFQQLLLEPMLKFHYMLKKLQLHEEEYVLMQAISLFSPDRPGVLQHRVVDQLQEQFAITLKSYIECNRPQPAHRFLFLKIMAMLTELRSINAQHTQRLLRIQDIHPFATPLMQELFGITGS

[6] = organism: Homo sapiens; assay: Selectivity ratio of Ki for displacement of [3H]-DPCPX from human A1 receptor expressed in HEK293 cell membranes to Ki for displacement of [3H]ZM241385 from human A2A receptor expressed in HEK293 cell membranes
Outline: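 Radioligand binding used membranes from HEK-293 cells overexpressing each human adenosine receptor isoform. Points were run in triplicate, and 8-concentration IC50 curves were plotted to give Ki. The selectivity value is the Ki at the off-target isoform divided by the Ki at hA2A.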

[7] = Tmax in Wistar rat at 10 mg/kg, po administered via gavage by LC-MS/MS analysis; type: ADME, organism-based; conditions: in vivo
Outline: (§1)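 Male Wistar rats, n = 4; oral dose 10 mg/kg as suspension in 1% Tween 80 with 0.5% w/v NaCMC; values are means.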

[8] = AUC (0 to t) in Wistar rat at 3 mg/kg, iv by LC-MS/MS analysis; type: ADME, organism-based; conditions: in vivo
[9] = target: Cytochrome P450 2D6 (Homo sapiens, UniProt P10635); assay: Inhibition of CYP2D6 (unknown origin); type: ADME
Chain of Cytochrome P450 2D6 (P10635 whole entry): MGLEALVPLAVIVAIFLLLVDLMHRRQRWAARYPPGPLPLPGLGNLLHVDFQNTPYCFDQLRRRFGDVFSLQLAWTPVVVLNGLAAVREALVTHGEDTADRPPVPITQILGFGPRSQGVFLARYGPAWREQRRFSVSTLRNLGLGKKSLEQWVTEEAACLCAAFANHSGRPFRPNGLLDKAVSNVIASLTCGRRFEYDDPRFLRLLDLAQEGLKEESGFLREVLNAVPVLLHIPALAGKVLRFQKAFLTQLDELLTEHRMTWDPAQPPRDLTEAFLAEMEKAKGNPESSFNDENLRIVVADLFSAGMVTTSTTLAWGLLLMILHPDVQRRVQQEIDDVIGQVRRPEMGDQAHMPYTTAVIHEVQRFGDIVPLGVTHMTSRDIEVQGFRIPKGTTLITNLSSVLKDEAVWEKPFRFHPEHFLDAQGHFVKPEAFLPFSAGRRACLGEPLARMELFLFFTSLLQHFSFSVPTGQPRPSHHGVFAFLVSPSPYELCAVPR

[10] = Volume of distribution at steady state in Wistar rat at 3 mg/kg, iv by LC-MS/MS analysis; type: ADME, organism-based; conditions: in vivo, read-out: Vdss
Outline: (§2)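 Male Wistar rats, n = 4; iv dose 3 mg/kg in 10% NMP, 10% Cremophor EL, acetate buffer pH 4.2 q.s.; values are means.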

[11] = AUC (0 to t) in Wistar rat at 10 mg/kg, po administered via gavage by LC-MS/MS analysis; type: ADME, organism-based; conditions: in vivo
[12] = target: Adenosine receptor A2a (Homo sapiens, UniProt P29274); assay: Displacement of [3H]ZM241385 from human A2A receptor expressed in HEK293 cell membranes after 90 mins radioligand binding assay
Chain of Adenosine receptor A2a (P29274 whole entry): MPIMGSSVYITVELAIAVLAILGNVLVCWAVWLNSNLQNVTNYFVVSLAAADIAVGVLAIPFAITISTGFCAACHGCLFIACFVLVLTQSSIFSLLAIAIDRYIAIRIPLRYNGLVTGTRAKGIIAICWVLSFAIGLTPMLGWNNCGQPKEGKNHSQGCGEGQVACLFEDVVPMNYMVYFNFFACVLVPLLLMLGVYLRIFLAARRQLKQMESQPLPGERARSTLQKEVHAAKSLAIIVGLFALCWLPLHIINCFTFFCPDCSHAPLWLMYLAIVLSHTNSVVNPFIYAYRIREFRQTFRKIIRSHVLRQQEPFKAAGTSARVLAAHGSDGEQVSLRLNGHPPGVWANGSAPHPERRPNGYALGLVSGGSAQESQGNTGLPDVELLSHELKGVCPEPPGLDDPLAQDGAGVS
Outline: (§3)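 Membranes from HEK-293 cells overexpressing the relevant human adenosine receptor subtype; all points in triplicate; Ki derived from 8-concentration IC50 curves.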

[13] = Solubility of the compound at pH 4; type: physicochemical; conditions: buffer
[14] = system: Rattus norvegicus; assay: Anti-parkinson's activity in po dosed 6-OHDA-lesioned Wistar rat assessed as increase in L-DOPA induced contralateral rotations measured up to 2 hrs; type: functional
Outline: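 6-OHDA-lesioned rats given oral test doses; L-DOPA 4 mg/kg ip; contralateral rotations recorded up to 2 h, dosing 60 min prior; mean ± SEM, n=6-7; compared with L-DOPA-alone group.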

[15] = system: HepG2; assay: Cytotoxicity against human HepG2 cells after 24 hrs by MTT assay; type: cell-based; conditions: HepG2, 24 h
[16] = Systemic clearance in Wistar rat at 3 mg/kg, iv by LC-MS/MS analysis; type: ADME, organism-based; conditions: in vivo; outline: as §2
[17] = target: T3, Adenosine receptor A1 (Homo sapiens, UniProt P30542); assay: Displacement of [3H]-DPCPX from human A1 receptor expressed in HEK293 cell membranes after 90 mins radioligand binding assay; outline: as §3
T3 sequence (P30542 whole entry): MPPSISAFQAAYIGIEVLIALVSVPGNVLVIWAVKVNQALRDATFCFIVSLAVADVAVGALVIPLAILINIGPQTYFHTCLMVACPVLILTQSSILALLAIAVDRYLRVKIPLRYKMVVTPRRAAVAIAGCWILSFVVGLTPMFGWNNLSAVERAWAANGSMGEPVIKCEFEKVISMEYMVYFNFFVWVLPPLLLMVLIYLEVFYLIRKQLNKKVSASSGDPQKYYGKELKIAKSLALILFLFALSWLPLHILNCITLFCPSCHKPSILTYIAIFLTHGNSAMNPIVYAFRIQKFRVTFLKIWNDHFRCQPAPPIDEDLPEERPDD

[18] = Metabolic stability in dog liver microsomes assessed as metabolic rate; type: ADME, Canis lupus familiaris, microsome
Outline: (§4)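 Liver microsomes (mouse, rat, dog, human) at 0.125 mg/mL protein; metabolic rate expressed as nmol/min/mg.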

[19] = target: Cytochrome P450 2C9 (Homo sapiens, UniProt P11712); assay: Inhibition of CYP2C9 (unknown origin); type: ADME
Chain of Cytochrome P450 2C9 (P11712 whole entry): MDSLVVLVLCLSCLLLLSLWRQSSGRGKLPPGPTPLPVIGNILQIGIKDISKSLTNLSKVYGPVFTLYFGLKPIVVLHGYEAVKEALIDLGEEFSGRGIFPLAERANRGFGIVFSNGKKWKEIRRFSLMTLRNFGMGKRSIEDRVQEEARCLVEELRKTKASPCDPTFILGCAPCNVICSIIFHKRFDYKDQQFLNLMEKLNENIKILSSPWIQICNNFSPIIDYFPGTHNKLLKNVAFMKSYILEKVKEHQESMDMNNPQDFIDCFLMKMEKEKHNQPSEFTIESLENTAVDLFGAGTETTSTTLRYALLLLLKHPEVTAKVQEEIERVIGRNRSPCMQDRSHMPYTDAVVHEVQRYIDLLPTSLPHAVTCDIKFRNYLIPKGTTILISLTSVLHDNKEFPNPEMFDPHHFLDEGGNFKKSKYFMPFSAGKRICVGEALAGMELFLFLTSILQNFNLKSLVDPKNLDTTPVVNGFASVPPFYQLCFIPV

[20] = Permeability across apical to basolateral side in human Caco2 cells; type: ADME, cell-based; conditions: caco-2
[21] = Protein binding in mouse plasma; type: ADME, cell-free; conditions: read-out: PPB (converted)
[22] = target: T1, hERG; assay: Inhibition of human ERG at 10 uM relative to control
[23] = Solubility of the compound at pH 2; type: physicochemical; conditions: buffer
[24] = Oral bioavailability in Wistar rat at 10 mg/kg administered via gavage by LC-MS/MS analysis; type: ADME, organism-based; conditions: in vivo; outline: as §1
[25] = target: T4, Adenosine receptor A1 (Homo sapiens) (UniProt P30542); assay: Antagonist activity at human adenosine A1 receptor expressed in HEK293 cell membranes assessed as inhibition of CPA/forskolin-induced cAMP level at 10 uM pretreated for 15 mins followed by agonist addition for 15 mins and subsequent forskolin stimulation measured after 30 mins by HTRF assay; type: functional, cell-based
T4 sequence (whole entry): T3 sequence (P30542 whole entry)
Outline: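 HTRF cAMP functional assay on the human receptor isoform, run in triplicate at 12 concentrations with a top concentration of 10 µM, in two independent experiments. Inhibition at 10 µM is recorded where no Ki could be derived.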

[26] = Solubility of the compound at pH 7.4; type: physicochemical; conditions: buffer
[27] = Cmax in Wistar rat at 10 mg/kg, po administered via gavage by LC-MS/MS analysis; type: ADME, organism-based; parameters: dose 10 mg/kg, route oral; conditions: in vivo; outline: as §1
[28] = system: Rattus norvegicus; assay: Anti-parkinson's activity in po dosed Wistar rat assessed as reversal of haloperidol-induced catalepsy measured after 1 to 4 hrs; type: functional, organism-based
Outline: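 Haloperidol-induced catalepsy in rats; oral dosing; catalepsy scored at 1, 2 and 4 h; ED50 derived; mean ± SEM, n=6-7.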

[29] = Metabolic stability in rat liver microsomes assessed as metabolic rate; type: ADME, microsome; outline: as §4

**Q.** For `COCCOc1ccc(N2CCN(CCn3c(=O)n(C)c4c3nc(N)n3nc(-c5nccs5)nc43)CC2)cc1F`, which IC50 [1] is on record?
**A.** > 10 µM

**Q.** And the fraction unbound [2]?
**A.** 0.18

**Q.** What about the inhibition at 3 µM [3] of the same compound?
**A.** 28%

**Q.** And the Kp [4]?
**A.** 0.38

**Q.** And the EC50 [5]?
**A.** > 60 µM

**Q.** What about the Ratio Ki [6] of the same compound?
**A.** > 1100

**Q.** What about the Tmax [7] of the same compound?
**A.** 48 min

**Q.** And the AUC(0-t) [8]?
**A.** 3.6 µM·h

**Q.** What about the IC50 [9] of the same compound?
**A.** > 10 µM

**Q.** What about the Vd [10] of the same compound?
**A.** 3.6 L/kg

**Q.** And the AUC(0-t) [11]?
**A.** 2.2 µM·h

**Q.** What about the Ki [12] of the same compound?
**A.** 0.0015 µM

**Q.** What about the solubility [13] of the same compound?
**A.** 486 µM (≈ 276 µg/mL)

**Q.** What about the Activity [14] of the same compound?
**A.** Dose-dependent effect

**Q.** What about the ED50 [14] of the same compound?
**A.** 1.2 mg/kg

**Q.** And the IC50 [15]?
**A.** > 30 µM

**Q.** And the clearance [16]?
**A.** 45 mL/min/kg

**Q.** What about the Ki [17] of the same compound?
**A.** 1.7 µM

**Q.** And the Drug metabolism [18]?
**A.** 0.04 nmol/min/mg

**Q.** What about the IC50 [19] of the same compound?
**A.** > 10 µM

**Q.** And the permeability [20]?
**A.** Permeable

**Q.** What about the fraction unbound [21] of the same compound?
**A.** 0.49

**Q.** And the inhibition at 10 µM [22]?
**A.** 38%

**Q.** What about the solubility [23] of the same compound?
**A.** > 2000 µM

**Q.** And the bioavailability [24]?
**A.** 32%

**Q.** What about the inhibition [25] of the same compound?
**A.** inactive

**Q.** What about the solubility [26] of the same compound?
**A.** 17 µM (≈ 9.67 µg/mL)

**Q.** And the Cmax [27]?
**A.** 600 nM

**Q.** And the Activity [28]?
**A.** Dose-dependent effect

**Q.** And the ED50 [28]?
**A.** 4.49 mg/kg

**Q.** What about the Drug metabolism [29] of the same compound?
**A.** 0 nmol/min/mg
